Reference: the M2OR odorant receptor database

Columns and labels:
Settings in all cases: stereoisomer not certain
[1] = molecular target: T1, OR1G1 (Homo sapiens) (UniProt P47890)
T1 sequence (whole entry): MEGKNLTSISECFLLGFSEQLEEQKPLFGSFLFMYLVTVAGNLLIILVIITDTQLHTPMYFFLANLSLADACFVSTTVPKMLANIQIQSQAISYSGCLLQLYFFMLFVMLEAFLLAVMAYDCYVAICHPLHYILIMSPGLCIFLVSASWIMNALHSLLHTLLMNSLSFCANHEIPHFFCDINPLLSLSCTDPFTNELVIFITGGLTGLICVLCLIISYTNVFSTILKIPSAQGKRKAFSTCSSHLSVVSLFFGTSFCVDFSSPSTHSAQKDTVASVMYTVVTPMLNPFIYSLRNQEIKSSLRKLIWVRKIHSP
Method in brief: (§1)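 Assay methods differ from source to source, frequently being transient luciferase assays in mammalian cell lines. For each receptor–molecule pair, the label responsive (active) applies when the original authors judged the measured signal statistically different from baseline, and non-responsive (inactive) applies otherwise.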

[2] = molecular target: T2, OR1F12P (Homo sapiens) (UniProt Q8NHA8)
T2 sequence (whole entry): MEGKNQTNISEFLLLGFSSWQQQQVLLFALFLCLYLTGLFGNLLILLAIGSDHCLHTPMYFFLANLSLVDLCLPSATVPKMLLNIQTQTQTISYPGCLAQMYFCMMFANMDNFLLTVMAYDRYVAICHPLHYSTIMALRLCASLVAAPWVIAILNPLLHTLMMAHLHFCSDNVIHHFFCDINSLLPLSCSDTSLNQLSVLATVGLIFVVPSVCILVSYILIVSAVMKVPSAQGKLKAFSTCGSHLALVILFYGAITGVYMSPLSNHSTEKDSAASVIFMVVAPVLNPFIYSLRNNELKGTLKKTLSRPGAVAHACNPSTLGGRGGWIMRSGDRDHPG
Method in brief: as §1

[3] = molecular target: T3, OR1I1 (Homo sapiens) (UniProt O60431)
T3 sequence (whole entry): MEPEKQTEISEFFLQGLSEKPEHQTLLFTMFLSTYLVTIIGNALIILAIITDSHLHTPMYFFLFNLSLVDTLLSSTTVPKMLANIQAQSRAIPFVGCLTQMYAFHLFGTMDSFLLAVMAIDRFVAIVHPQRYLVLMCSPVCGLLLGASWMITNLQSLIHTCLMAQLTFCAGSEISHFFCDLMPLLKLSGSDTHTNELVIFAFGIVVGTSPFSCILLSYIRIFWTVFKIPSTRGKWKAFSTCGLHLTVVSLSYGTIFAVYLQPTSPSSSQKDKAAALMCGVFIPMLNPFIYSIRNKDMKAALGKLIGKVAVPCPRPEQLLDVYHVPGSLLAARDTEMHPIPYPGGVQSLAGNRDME
Method in brief: as §1

[4] = molecular target: T4, OR1J1 (Homo sapiens) (UniProt Q8NGS3)
T4 sequence (whole entry): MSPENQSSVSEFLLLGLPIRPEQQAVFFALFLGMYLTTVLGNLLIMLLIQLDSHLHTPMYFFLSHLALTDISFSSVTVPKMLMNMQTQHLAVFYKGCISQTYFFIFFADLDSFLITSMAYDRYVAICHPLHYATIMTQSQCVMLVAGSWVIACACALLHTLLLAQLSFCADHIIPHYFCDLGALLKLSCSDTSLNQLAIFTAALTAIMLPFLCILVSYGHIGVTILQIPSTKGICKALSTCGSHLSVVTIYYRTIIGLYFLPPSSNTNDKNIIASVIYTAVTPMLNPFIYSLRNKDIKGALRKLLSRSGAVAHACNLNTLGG
Method in brief: as §1

[5] = molecular target: T5, OR1J2 (Homo sapiens) (UniProt Q8NGS2)
T5 sequence (whole entry): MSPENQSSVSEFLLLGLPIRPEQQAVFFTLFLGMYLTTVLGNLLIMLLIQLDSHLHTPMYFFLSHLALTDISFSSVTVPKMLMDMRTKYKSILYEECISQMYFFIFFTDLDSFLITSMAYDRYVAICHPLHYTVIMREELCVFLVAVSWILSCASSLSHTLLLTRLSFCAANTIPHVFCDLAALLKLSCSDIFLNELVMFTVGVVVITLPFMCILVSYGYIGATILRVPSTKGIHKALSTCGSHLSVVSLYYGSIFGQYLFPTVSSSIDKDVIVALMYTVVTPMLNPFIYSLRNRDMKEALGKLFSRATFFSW
Method in brief: as §1

[6] = molecular target: T6, OR1J4 (Homo sapiens) (UniProt Q8NGS1)
T6 sequence (whole entry): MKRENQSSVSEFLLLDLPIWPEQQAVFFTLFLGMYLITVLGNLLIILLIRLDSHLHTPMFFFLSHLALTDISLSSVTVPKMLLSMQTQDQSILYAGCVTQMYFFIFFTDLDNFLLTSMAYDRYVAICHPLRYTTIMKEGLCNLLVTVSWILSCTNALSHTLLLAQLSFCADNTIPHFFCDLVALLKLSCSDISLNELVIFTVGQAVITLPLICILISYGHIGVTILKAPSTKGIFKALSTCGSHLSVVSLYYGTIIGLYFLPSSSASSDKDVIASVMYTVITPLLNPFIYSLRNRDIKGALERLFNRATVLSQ
Method in brief: as §1

[7] = molecular target: T7, OR1K1 (Homo sapiens) (UniProt Q8NGR3)
T7 sequence (whole entry): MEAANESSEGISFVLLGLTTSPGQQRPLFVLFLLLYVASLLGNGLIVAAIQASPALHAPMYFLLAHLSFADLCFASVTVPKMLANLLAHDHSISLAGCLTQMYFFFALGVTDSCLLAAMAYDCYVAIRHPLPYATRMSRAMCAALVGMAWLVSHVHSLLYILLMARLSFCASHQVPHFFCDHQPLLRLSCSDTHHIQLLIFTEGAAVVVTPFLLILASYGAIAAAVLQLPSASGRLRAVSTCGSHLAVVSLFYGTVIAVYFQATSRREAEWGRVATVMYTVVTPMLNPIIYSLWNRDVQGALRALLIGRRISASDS
Method in brief: as §1

[8] = molecular target: T8, OR1L1 (Homo sapiens) (UniProt Q8NH94)
T8 sequence (whole entry): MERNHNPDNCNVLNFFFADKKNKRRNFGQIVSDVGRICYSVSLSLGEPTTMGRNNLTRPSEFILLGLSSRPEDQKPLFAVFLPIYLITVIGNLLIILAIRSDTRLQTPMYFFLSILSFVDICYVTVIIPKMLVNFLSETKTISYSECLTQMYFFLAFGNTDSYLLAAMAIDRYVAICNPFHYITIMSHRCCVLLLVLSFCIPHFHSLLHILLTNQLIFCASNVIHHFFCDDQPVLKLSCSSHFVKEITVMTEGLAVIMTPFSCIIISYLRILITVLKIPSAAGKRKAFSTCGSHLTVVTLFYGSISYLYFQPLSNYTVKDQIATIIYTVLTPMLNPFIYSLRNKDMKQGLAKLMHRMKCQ
Method in brief: as §1

[9] = molecular target: T9, OR1L3 (Homo sapiens) (UniProt Q8NH93)
T9 sequence (whole entry): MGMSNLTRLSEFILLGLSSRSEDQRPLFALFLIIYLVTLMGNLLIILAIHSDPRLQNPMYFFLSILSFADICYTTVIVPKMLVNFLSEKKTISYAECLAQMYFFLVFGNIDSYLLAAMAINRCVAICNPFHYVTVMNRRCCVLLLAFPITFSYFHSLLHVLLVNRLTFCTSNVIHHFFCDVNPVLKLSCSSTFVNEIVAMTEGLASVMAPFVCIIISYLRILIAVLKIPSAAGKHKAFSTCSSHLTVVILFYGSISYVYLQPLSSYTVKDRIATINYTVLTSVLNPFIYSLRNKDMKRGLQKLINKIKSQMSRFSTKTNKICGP
Method in brief: as §1

[10] = molecular target: T10, OR1L4 (Homo sapiens) (UniProt Q8NGR5)
T10 sequence (whole entry): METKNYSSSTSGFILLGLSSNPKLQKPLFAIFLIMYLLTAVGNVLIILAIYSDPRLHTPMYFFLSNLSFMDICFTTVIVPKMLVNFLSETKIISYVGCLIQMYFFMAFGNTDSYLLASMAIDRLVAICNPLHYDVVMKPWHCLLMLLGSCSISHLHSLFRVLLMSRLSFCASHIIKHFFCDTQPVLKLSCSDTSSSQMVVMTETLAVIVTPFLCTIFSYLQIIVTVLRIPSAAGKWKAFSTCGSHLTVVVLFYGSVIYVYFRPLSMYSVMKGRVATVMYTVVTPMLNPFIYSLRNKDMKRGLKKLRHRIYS
Method in brief: as §1

[11] = molecular target: T11, OR1L6 (Homo sapiens) (UniProt Q8NGR2)
T11 sequence (whole entry): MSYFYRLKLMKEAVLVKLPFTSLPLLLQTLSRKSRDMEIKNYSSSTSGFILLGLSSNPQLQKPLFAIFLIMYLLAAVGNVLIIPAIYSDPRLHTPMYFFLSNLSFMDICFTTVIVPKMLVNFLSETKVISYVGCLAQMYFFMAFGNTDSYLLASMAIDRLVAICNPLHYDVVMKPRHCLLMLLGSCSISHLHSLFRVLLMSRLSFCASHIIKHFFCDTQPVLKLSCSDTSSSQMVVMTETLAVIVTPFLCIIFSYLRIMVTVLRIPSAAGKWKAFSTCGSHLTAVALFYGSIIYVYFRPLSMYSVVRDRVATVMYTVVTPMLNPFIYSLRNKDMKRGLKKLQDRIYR
Method in brief: as §1

[12] = molecular target: T12, OR1L8 (Homo sapiens) (UniProt Q8NGR8)
T12 sequence (whole entry): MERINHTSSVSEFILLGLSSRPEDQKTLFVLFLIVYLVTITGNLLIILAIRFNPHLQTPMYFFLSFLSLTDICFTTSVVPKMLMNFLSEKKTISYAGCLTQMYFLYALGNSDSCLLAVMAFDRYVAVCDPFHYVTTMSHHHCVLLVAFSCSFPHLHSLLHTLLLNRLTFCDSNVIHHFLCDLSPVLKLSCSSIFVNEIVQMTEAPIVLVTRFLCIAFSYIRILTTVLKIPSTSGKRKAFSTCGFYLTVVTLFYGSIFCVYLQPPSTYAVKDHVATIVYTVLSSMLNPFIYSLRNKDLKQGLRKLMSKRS
Method in brief: as §1

[13] = molecular target: T13, OR1M1 (Homo sapiens) (UniProt Q8NGA1)
T13 sequence (whole entry): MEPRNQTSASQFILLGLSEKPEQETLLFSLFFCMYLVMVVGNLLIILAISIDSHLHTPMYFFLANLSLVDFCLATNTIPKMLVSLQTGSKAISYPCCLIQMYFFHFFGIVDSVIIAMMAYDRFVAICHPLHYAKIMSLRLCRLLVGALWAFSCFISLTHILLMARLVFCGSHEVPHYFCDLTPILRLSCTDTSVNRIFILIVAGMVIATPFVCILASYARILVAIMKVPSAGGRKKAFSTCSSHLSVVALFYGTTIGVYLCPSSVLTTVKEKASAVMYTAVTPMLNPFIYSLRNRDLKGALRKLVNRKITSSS
Method in brief: as §1

[14] = molecular target: T14, OR1N1 (Homo sapiens) (UniProt Q8NGS0)
T14 sequence (whole entry): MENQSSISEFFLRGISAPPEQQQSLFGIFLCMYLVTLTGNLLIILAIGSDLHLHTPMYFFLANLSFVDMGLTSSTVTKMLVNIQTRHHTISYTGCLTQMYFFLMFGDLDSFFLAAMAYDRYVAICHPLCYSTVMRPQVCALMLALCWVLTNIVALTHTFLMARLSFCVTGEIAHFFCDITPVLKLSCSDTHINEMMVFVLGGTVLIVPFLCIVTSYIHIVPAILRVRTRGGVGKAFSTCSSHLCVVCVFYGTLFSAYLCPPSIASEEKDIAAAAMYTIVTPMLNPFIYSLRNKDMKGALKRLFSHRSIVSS
Method in brief: as §1

Measured: odorant receptor agonist call

CC12CCC(CC1=O)C2(C)C (stereo not given)
active: [1]

CC(CO)CS (stereo not given)
inactive: all assays above
